High-throughput results deposited in PubChem BioAssay by The Scripps Research Institute Molecular Screening Center.
M4 PAM: potentiates acetylcholine response at human M4 receptor | activation, % at 3 µM | CHO-K1 hM4/Gqi5, Fluo-8 calcium fluorescence, ACh EC20; 0% = ACh EC20, 100% = maximal ACh | hit rate 0.4% among 360,000 | P08173;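 active = activation above its plate's cutoff, the mean activation of sample wells plus 3 SD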
M5 antag: antagonists of human muscarinic M5 receptor (CHRM5); P08912; CHO-hM5 cells, Fluo-8 calcium fluorescence, ACh EC80; inhibition, % at 3 µM; hit rate 0.59% among 360,000;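 active = inhibition above a per-plate cutoff, the mean of that plate's test compounds plus 3 SD, cut at about 27% in these data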;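 note: 0% = acetylcholine EC80 with DMSO and 100% = DMSO without agonist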
Target sequence (P08912 whole entry, looked up): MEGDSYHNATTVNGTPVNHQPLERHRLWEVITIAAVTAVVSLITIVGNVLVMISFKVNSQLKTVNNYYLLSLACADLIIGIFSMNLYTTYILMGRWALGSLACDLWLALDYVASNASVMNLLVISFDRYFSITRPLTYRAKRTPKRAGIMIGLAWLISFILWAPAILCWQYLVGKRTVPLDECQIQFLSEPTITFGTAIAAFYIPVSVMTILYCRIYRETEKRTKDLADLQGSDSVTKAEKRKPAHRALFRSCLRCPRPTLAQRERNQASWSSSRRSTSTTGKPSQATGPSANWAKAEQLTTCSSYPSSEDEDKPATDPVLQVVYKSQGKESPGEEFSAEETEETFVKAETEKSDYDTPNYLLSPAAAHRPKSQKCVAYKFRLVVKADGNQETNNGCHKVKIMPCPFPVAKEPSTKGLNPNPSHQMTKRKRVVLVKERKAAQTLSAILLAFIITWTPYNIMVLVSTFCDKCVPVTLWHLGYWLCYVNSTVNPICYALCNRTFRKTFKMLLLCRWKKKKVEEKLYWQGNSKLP
CHRM5 PAM: potentiates acetylcholine response at human M5 receptor. hit rate 0.3% among 360,000. P08912. AID 624038. activation, % at 3 µM. CHO-K1 hM5, Fluo-8 calcium, ACh EC20 PAM; 0% = ACh EC20, 100% = ACh EC100;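 active = activation above the run cutoff, the mean activation of all test compounds plus 3 SD, cut at about 18% in these data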
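Assay system: CHO-K1 hM5 cells / Incubation: Fluo-8 loading 80 min at 37 °C plus 30 min room temperature / Technique: Fluo-8 calcium dye fluorescence, kinetic read / Repeats: single replicate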
M4 antag: blocks acetylcholine activation of human M4 receptor | P08173 | CHO-hM4 cells, ACh EC80, Fluo-8 calcium fluorescence | inhibition, % at 3 µM | hit rate 0.73% among 360,000;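 active = inhibition above its plate's cutoff, the mean inhibition of sample wells plus 3 SD, cut at about 27% in these data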;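 note: 0% = acetylcholine EC80 with DMSO and 100% = DMSO without agonist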
M4 ag: CHRM4 agonism in calcium assay. CHO-K1 hM4/Gqi5, Fluo-8 calcium fluorescence; vehicle 0%, full acetylcholine response 100%. activation, % at 3 µM. hit rate 0.14% among 360,000;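 active = activation above the run mean over all test wells plus 3 SD, cut at about 32% in these data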;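 note: peak over basal fluorescence ratio per well then scaled between controls; 0% = DMSO wells and 100% = acetylcholine at EC100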
CHRM5 agonist: agonists of human muscarinic M5 receptor (CHRM5). hit rate 0.19% among 360,000. activation, % at 3 µM. AID 624037. CHO-K1 hM5 cells, Fluo-8 calcium fluorescence; 0% DMSO wells, 100% maximal acetylcholine response;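 active = activation above the run's mean over test compounds plus 3 SD, cut at about 23% in these data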;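 note: signal is peak over basal fluorescence ratio across the kinetic read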
Active calls of the source: *. The list is not random: actives were taken first. Their share in the collection is about 1.8%.

SMILES	M4 PAM	M5 antag	CHRM5 PAM	M4 antag	M4 ag	CHRM5 agonist
O=C(NNC(=O)C1CCN(S(=O)(=O)c2cccc(C(F)(F)F)c2)CC1)C1CC1	5	-3	-4	-5	1	-4
CCCCOc1ccc(S(=O)(=O)NC(=O)C2(C)CCN2C(=O)c2c(C)noc2C)cc1 (centres undefined)	19*	-4	1	-3	1	0
Oc1ccccc1CC=NC1CCCCC1	3	13	2	-8	0	-2
CCCn1cc(SCC(=O)Nc2ccc3c(c2)OCO3)c2ccccc21	-5	5	-20	-11	5	29*
Fc1ccc(C2CCNCC2COc2ccc3c(c2)OCO3)cc1 (centres undefined)	-19	20	-17	20	12	2
O=C(Nc1ccccc1)Nc1ncc([N+](=O)[O-])s1	-8	28*	-15	13	16	11
c1ccc2c(CCNc3ncnc4nc[nH]c34)cccc2c1	-28	33*	-24	29*	29	10
CCCc1nn(-c2cc(Cl)ccc2OC)c2c1C(=O)CC(C)(C)C2	-2	-1	1	4	-3	-5
C=CCN(C)CC/C=C1\c2ccccc2CSc2ccccc21	-17	62*	-43	52*	3	-14
O=c1cc(-c2ccccc2)[nH]n1-c1ccc([N+](=O)[O-])cc1	3	-6	5	6	1	5
CCOC1=C2[C@@H](CN(S(=O)(=O)c3ccccc3C)[C@H]2c2ccc(Cl)cc2)[C@H]2C(=O)N(c3ccccc3)C(=O)[C@H]2C1	-5	-6	4	0	0	1
O=C(Nc1cnc2ccccc2c1)N1CCOCC1	20*	-4	0	-18	2	-3
c1ccc(Nc2nc(N3CCNCC3)nc(N3CCOCC3)n2)cc1	5	5	-6	-9	1	-1
Nc1ccc(S(=O)(=O)Nc2nc3ccccc3o2)cc1	0	21	1	1	2	-6
O=C(NCc1cccc(F)c1)c1cccc2c1C(=O)c1ccc(N3CCCC3)cc1S2(=O)=O	-16	17	-36	13	80*	35*
Cc1cc(C)nc(SCC(=O)Nc2ccnc3ccccc23)n1	-8	35*	-20	10	14	7
O=C(O)C1CCCCC1C(=O)NCc1ccc(F)cc1 (centres undefined)	34*	-2	4	-1	0	2
C=C(C)C(=O)OCC(O)COc1ccc(C(C)(C)c2ccc(OCC(O)COC(=O)C(=C)C)cc2)cc1 (centres undefined)	-14	27*	-17	32*	26	12
COC(=O)c1cc(CNC(=O)c2ccccc2OCc2c(C)noc2C)ccc1OC	18*	-25	2	1	5	-1
COc1ccc([N+](=O)[O-])c(S(=O)(=O)c2ccc(Cl)cc2)n1	-11	18	6	22	23	12
O=C1CSC(c2ccccn2)N1c1ccccc1 (centres undefined)	10	1	3	0	1	-1
COc1ccc(Cl)cc1N(C(=O)Nc1cccc(Cl)c1)C1=NCC(C)S1 (centres undefined)	-5	9	-8	0	6	-4
COC(=O)[C@@]12C[C@@H](CC(=O)NCc3ccc(C)o3)C(=O)N(Cc3ccccc3)C1=CCC(C)(C)C2	3	0	5	6	4	-1
Nc1nc(-c2ccc3c(c2)OCCO3)cs1	2	-2	3	-1	1	0
Cn1c(SCC(=O)c2cc(Cl)c(Cl)s2)nnc1-c1ccco1	-8	-11	19*	2	1	6
C=CC[C@@H](CC(=O)N(CCO)Cc1ccccc1)C(=O)NC[C@@H](OC(=O)[C@@H](CC=C)Cc1ccc(F)cc1)c1ccccc1	-9	16	-21	22	14	-1
Clc1cccc2c1CCN(Cc1nc(-c3cnccn3)no1)C2	-17	6	-1	7	4	-4
CCc1ccc(NC(=O)CCCN2C(=O)C3CC=CCC3C2=O)cc1 (centres undefined)	4	29*	-8	-13	2	-8
